Measurements published in ChEMBL document CHEMBL1151442, “Genetic and phenotypic identification of fusidic acid-resistant mutants with the small-colony-variant phenotype in Staphylococcus aureus” (2007).
In brackets after ≈: the same amount, converted by molar mass.

Assays:
Type in all cases: functional
Staphylococcus aureus [1] = assay: Antibacterial activity against kanamycin-resistant Staphylococcus aureus AH383 (SCV-55) harboring TAA stop codon at nucleotide 139 in rplF gene after 18 to 24 hrs by Etest strip assay
Procedure, shortened: (§1)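 SCVs of a Rifr 8325-4 derivative were selected on LA with KAN at 8, 16 or 24 μg/ml for 48 h at 37°C. They were purified at the same KAN level and screened on LA plus FA 1 μg/ml.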

Staphylococcus aureus [2] = assay: Antibacterial activity against fusidic acid-resistant Staphylococcus aureus AH209 harboring deletion of nucleotide 404-427 in rplF gene after 18 to 24 hrs by Etest strip assay
Procedure, shortened: (§2)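 Mutants of lab strain 8325-4 were selected on LA with FA 2 μg/ml for 48 h at 37°C and purified on selective medium. For the MIC, one colony was suspended in 0.9% NaCl to 0.5 McFarland and swabbed onto Mueller-Hinton agar. An Etest strip was applied and plates were incubated at 37°C for 18–24 h until the lawn was evident.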

Staphylococcus aureus [3] = assay: Ratio of MIC for kanamycin-resistant Staphylococcus aureus harboring mutations in FusA gene to MIC for wild type kanamycin-susceptible Staphylococcus aureus AH001
Staphylococcus aureus [4] = assay: Antibacterial activity against kanamycin-resistant Staphylococcus aureus AH360 (SCV-32) harboring ATA start codon at nucleotide 3 in rplF gene after 18 to 24 hrs by Etest strip assay; procedure, shortened: as §1
Staphylococcus aureus [5] = assay: Antibacterial activity against kanamycin-resistant and fusidic acid-susceptible Staphylococcus aureus AH288 harboring Gly617Asp mutation in fusA gene after 18 to 24 hrs by Etest strip assay
Procedure, shortened: (§3)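 Etest MIC: a single colony was suspended in 0.9% NaCl to 0.5 McFarland and swabbed over Mueller-Hinton agar. The strip was applied and plates were incubated at 37°C for 18 to 24 h until an SCV lawn grew.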

Staphylococcus aureus [6] = assay: Antibacterial activity against kanamycin-resistant Staphylococcus aureus AH369 (SCV-41) harboring Gln115Leu mutation in fusA gene after 18 to 24 hrs by Etest strip assay; procedure, shortened: as §1
Staphylococcus aureus [7] = assay: Antibacterial activity against kanamycin-resistant and fusidic acid-susceptible wild type Staphylococcus aureus 8325-4 […] after 18 to 24 hrs by Etest strip assay; procedure, shortened: as §3
Staphylococcus aureus [8] = assay: Antibacterial activity against kanamycin-resistant Staphylococcus aureus AH352 (SCV-24) harboring -1 frameshift mutation at nucleotide 106 in rplF gene after 18 to 24 hrs by Etest strip assay; procedure, shortened: as §1
Staphylococcus aureus [9] = assay: Antibacterial activity against kanamycin-resistant Staphylococcus aureus AH338 (SCV-10) harboring Arg464Cys mutation in fusA gene after 18 to 24 hrs by Etest strip assay; procedure, shortened: as §1
Staphylococcus aureus [10] = assay: Antibacterial activity against kanamycin-resistant Staphylococcus aureus AH374 (SCV-46) harboring -5 frameshift mutation at nucleotide 236-240 in rplF gene after 18 to 24 hrs by Etest strip assay; procedure, shortened: as §1
Staphylococcus aureus [11] = assay: Antibacterial activity against kanamycin-resistant Staphylococcus aureus AH384 (SCV-56) harboring -1 frameshift mutation at nucleotide 221 in rplF gene after 18 to 24 hrs by Etest strip assay; procedure, shortened: as §1
Staphylococcus aureus [12] = assay: Antibacterial activity against fusidic acid-resistant Staphylococcus aureus AH199 harboring TAA stop codon at nucleotide 241 in rplF gene after 18 to 24 hrs by Etest strip assay; procedure, shortened: as §2
Staphylococcus aureus [13] = assay: Antibacterial activity against kanamycin-resistant Staphylococcus aureus AH333 (SCV-5) harboring TAA stop codon at nucleotide 249 in rplF but gene after 18 to 24 hrs by Etest strip assay; procedure, shortened: as §1
Staphylococcus aureus [14] = assay: Antibacterial activity against kanamycin-resistant Staphylococcus aureus AH364 (SCV-36) harboring Asp434Asn mutation in fusA gene after 18 to 24 hrs by Etest strip assay; procedure, shortened: as §1
Staphylococcus aureus [15] = assay: Antibacterial activity against fusidic acid-resistant Staphylococcus aureus AH202 harboring CTG start codon at nucleotide 1 in rplF gene after 18 to 24 hrs by Etest strip assay; procedure, shortened: as §2
Staphylococcus aureus [16] = assay: Antibacterial activity against fusidic acid-resistant Staphylococcus aureus AH193 harboring TAA stop codon at nucleotide 299 in rplF gene after 18 to 24 hrs by Etest strip assay; procedure, shortened: as §2
Staphylococcus aureus [17] = assay: Antibacterial activity against fusidic acid-resistant Staphylococcus aureus AH196 harboring Pro406Leu mutation in fusA gene after 18 to 24 hrs by Etest strip assay; procedure, shortened: as §2
Staphylococcus aureus [18] = assay: Antibacterial activity against kanamycin-resistant Staphylococcus aureus AH330 (SCV-2) harboring -1 frameshift mutation at nucleotide 423 in rplF gene after 18 to 24 hrs by Etest strip assay; procedure, shortened: as §1
Staphylococcus aureus [19] = assay: Antibacterial activity against kanamycin-resistant and fusidic acid-susceptible Staphylococcus aureus AH294 harboring Gly628Val mutation in fusA gene after 18 to 24 hrs by Etest strip assay; procedure, shortened: as §3
Staphylococcus aureus [20] = assay: Antibacterial activity against fusidic acid-susceptible wild type Staphylococcus aureus 8325-4 after 18 to 24 hrs by Etest strip assay
Procedure, shortened: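 The inoculum was a single colony suspended in 0.9% NaCl to 0.5 McFarland and swabbed over a Mueller-Hinton agar plate. An Etest gradient strip was then applied, and the plate was incubated at 37°C for 18 to 24 h until lawn growth was evident. MIC was read from the strip following the manufacturer's instructions.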

Staphylococcus aureus [21] = assay: Antibacterial activity against fusidic acid-resistant Staphylococcus aureus AH187 harboring His457Tyr mutation in fusA gene after 18 to 24 hrs by Etest strip assay; procedure, shortened: as §2
Staphylococcus aureus [22] = assay: Antibacterial activity against kanamycin-resistant Staphylococcus aureus AH339 (SCV-11) harboring -1 frameshift mutation at nucleotide 144 in rplF gene after 18 to 24 hrs by Etest strip assay; procedure, shortened: as §1
Staphylococcus aureus [23] = assay: Antibacterial activity against kanamycin-resistant Staphylococcus aureus AH358 (SCV-30) harboring -1 frameshift mutation at nucleotide 423 in rplF gene after 18 to 24 hrs by Etest strip assay; procedure, shortened: as §1
Staphylococcus aureus [24] = assay: Antibacterial activity against fusidic acid-resistant Staphylococcus aureus AH206 harboring Arg464Ser mutation in fusA gene after 18 to 24 hrs by Etest strip assay; procedure, shortened: as §2
Staphylococcus aureus [25] = assay: Antibacterial activity against kanamycin-resistant Staphylococcus aureus AH370 (SCV-42) harboring TAA stop codon at nucleotide 229 in rplF gene after 18 to 24 hrs by Etest strip assay; procedure, shortened: as §1
Staphylococcus aureus [26] = assay: Antibacterial activity against kanamycin-resistant Staphylococcus aureus AH340 (SCV-12) harboring Gly617Asp mutation in fusA gene after 18 to 24 hrs by Etest strip assay; procedure, shortened: as §1
Staphylococcus aureus [27] = assay: Antibacterial activity against kanamycin-resistant and fusidic acid-susceptible Staphylococcus aureus AH291 harboring Arg659His mutation in fusA gene after 18 to 24 hrs by Etest strip assay; procedure, shortened: as §3
Staphylococcus aureus [28] = assay: Antibacterial activity against fusidic acid-resistant Staphylococcus aureus AH207 harboring Thr385Asn mutation in fusA gene after 18 to 24 hrs by Etest strip assay; procedure, shortened: as §2
Staphylococcus aureus [29] = assay: Antibacterial activity against kanamycin-resistant Staphylococcus aureus AH357 (SCV-29) harboring TAA stop codon at nucleotide 301 in rplF gene after 18 to 24 hrs by Etest strip assay; procedure, shortened: as §1
Staphylococcus aureus [30] = assay: Antibacterial activity against kanamycin-resistant Staphylococcus aureus AH346 (SCV-18) harboring -1 frameshift mutation at nucleotide 238 in rplF gene after 18 to 24 hrs by Etest strip assay; procedure, shortened: as §1
Staphylococcus aureus [31] = assay: Antibacterial activity against kanamycin-resistant and fusidic acid-susceptible Staphylococcus aureus AH416 harboring deletion of nucleotide 395-398 in rplF gene after 18 to 24 hrs by Etest strip assay; procedure, shortened: as §3

Compound | MIC (Staphylococcus aureus [1]) [µg/mL] | MIC (Staphylococcus aureus [2]) [µg/mL] | fold change (FC) (Staphylococcus aureus [3]) | MIC (Staphylococcus aureus [4]) [µg/mL] | MIC (Staphylococcus aureus [5]) [µg/mL] | MIC (Staphylococcus aureus [6]) [µg/mL] | MIC (Staphylococcus aureus [7]) [µg/mL] | MIC (Staphylococcus aureus [8]) [µg/mL] | MIC (Staphylococcus aureus [9]) [µg/mL] | MIC (Staphylococcus aureus [10]) [µg/mL] | MIC (Staphylococcus aureus [11]) [µg/mL] | MIC (Staphylococcus aureus [12]) [µg/mL] | MIC (Staphylococcus aureus [13]) [µg/mL] | MIC (Staphylococcus aureus [14]) [µg/mL] | MIC (Staphylococcus aureus [15]) [µg/mL] | MIC (Staphylococcus aureus [16]) [µg/mL] | MIC (Staphylococcus aureus [17]) [µg/mL] | MIC (Staphylococcus aureus [18]) [µg/mL] | MIC (Staphylococcus aureus [19]) [µg/mL] | MIC (Staphylococcus aureus [20]) [µg/mL] | other results
CN[C@@H]1[C@H](O[C@H]2[C@H](O[C@H]3[C@H](O)[C@@H](O)[C@H](N=C(N)N)[C@@H](O)[C@@H]3N=C(N)N)O[C@@H](C)[C@]2(O)C=O)O[C@@H](CO)[C@H](O)[C@H]1O [STREPTOMYCIN] | 192 (≈ 330 µM) | 16 (≈ 27.5 µM) | 3 | 192 (≈ 330 µM) | 32 (≈ 55 µM) | 12 (≈ 20.6 µM) | 6 (≈ 10.3 µM) | 24 | 24 (≈ 41.3 µM) | 96 | 256 | 16 (≈ 27.5 µM) | 24 (≈ 41.3 µM) | 24 (≈ 41.3 µM) | 16 (≈ 27.5 µM) | 24 (≈ 41.3 µM) | 8 (≈ 13.8 µM) | 96 | 8 (≈ 13.8 µM) | 3 (≈ 5.16 µM) | MIC (Staphylococcus aureus [21]): 6 µg/mL (≈ 10.3 µM); MIC (Staphylococcus aureus [22]): 128 µg/mL; MIC (Staphylococcus aureus [23]): 64 µg/mL; MIC (Staphylococcus aureus [24]): 8 µg/mL (≈ 13.8 µM); MIC (Staphylococcus aureus [25]): 24 µg/mL (≈ 41.3 µM); MIC (Staphylococcus aureus [26]): 24 µg/mL (≈ 41.3 µM); MIC (Staphylococcus aureus [27]): 24 µg/mL (≈ 41.3 µM); MIC (Staphylococcus aureus [28]): 12 µg/mL (≈ 20.6 µM); MIC (Staphylococcus aureus [29]): 256 µg/mL (≈ 440 µM); MIC (Staphylococcus aureus [30]): 24 µg/mL; MIC (Staphylococcus aureus [31]): 256 µg/mL (≈ 440 µM)
NC[C@H]1O[C@H](O[C@H]2[C@H](O)[C@@H](O[C@H]3O[C@H](CO)[C@@H](O)[C@H](N)[C@H]3O)[C@H](N)C[C@@H]2N)[C@H](O)[C@@H](O)[C@@H]1O [KANAMYCIN] | 96 (≈ 198 µM) | 8 (≈ 16.5 µM) | 3 | 96 (≈ 198 µM) | 16 (≈ 33 µM) | 6 (≈ 12.4 µM) | 2 (≈ 4.13 µM) | 6 | 48 (≈ 99.1 µM) | 32 | 128 | 8 (≈ 16.5 µM) | 8 (≈ 16.5 µM) | 8 (≈ 16.5 µM) | 8 (≈ 16.5 µM) | 8 (≈ 16.5 µM) | 3 (≈ 6.19 µM) | 128 | 16 (≈ 33 µM) | 1.5 (≈ 3.1 µM) | MIC (Staphylococcus aureus [21]): 3 µg/mL (≈ 6.19 µM); MIC (Staphylococcus aureus [22]): 64 µg/mL; MIC (Staphylococcus aureus [23]): 48 µg/mL; MIC (Staphylococcus aureus [24]): 6 µg/mL (≈ 12.4 µM); MIC (Staphylococcus aureus [25]): 8 µg/mL (≈ 16.5 µM); MIC (Staphylococcus aureus [26]): 12 µg/mL (≈ 24.8 µM); MIC (Staphylococcus aureus [27]): 24 µg/mL (≈ 49.5 µM); MIC (Staphylococcus aureus [28]): 3 µg/mL (≈ 6.19 µM); MIC (Staphylococcus aureus [29]): 96 µg/mL (≈ 198 µM); MIC (Staphylococcus aureus [30]): 8 µg/mL; MIC (Staphylococcus aureus [31]): 256 µg/mL (≈ 528 µM)
CC(=O)O[C@H]1C[C@@]2(C)[C@@H](C[C@@H](O)[C@H]3[C@@]4(C)CC[C@@H](O)[C@@H](C)[C@@H]4CC[C@@]32C)/C1=C(\CCC=C(C)C)C(=O)O [FUSIDIC ACID] | 16 (≈ 31 µM) | 4 (≈ 7.74 µM) | 32 | 24 (≈ 46.4 µM) | 6 (≈ 11.6 µM) | 48 (≈ 92.9 µM) | 0.047 (≈ 0.091 µM) | 4 | 2 (≈ 3.87 µM) | 8 | 24 | 4 (≈ 7.74 µM) | 12 (≈ 23.2 µM) | 256 (≈ 495 µM) | 4 (≈ 7.74 µM) | 4 (≈ 7.74 µM) | 6 (≈ 11.6 µM) | 12 | 2 (≈ 3.87 µM) | 0.125 (≈ 0.242 µM) | MIC (Staphylococcus aureus [21]): 96 µg/mL (≈ 186 µM); MIC (Staphylococcus aureus [22]): 6 µg/mL; MIC (Staphylococcus aureus [23]): 12 µg/mL; MIC (Staphylococcus aureus [24]): 6 µg/mL (≈ 11.6 µM); MIC (Staphylococcus aureus [25]): 8 µg/mL (≈ 15.5 µM); MIC (Staphylococcus aureus [26]): 4 µg/mL (≈ 7.74 µM); MIC (Staphylococcus aureus [27]): 4 µg/mL (≈ 7.74 µM); MIC (Staphylococcus aureus [28]): 4 µg/mL (≈ 7.74 µM); MIC (Staphylococcus aureus [29]): 12 µg/mL (≈ 23.2 µM); MIC (Staphylococcus aureus [30]): 8 µg/mL; MIC (Staphylococcus aureus [31]): 48 µg/mL (≈ 92.9 µM)
